Among the data in ChEMBL document CHEMBL2390889, “Synthesis and anticancer activity of acyl thioureas bearing pyrazole moiety” (2013) are viability values, retold here.

Common to all, as to assay type: functional
Assay [1] relates to HepG2. Description: Anticancer activity against human HepG2 cells assessed as viable cells at 10^-5 M after 48 hrs by XTT assay relative to control. Conditions: HepG2, 48 h, read-out: Activity. The essentials:
(§1)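 DLD-1, HepG2 and Jurkat cells were grown in low-glucose DMEM with 10% FBS, 1% L-glutamine, 100 IU/mL penicillin and streptomycin at 37 °C under 5% CO2. They were seeded at 10 × 10^4 cells/well and treated with a 10-fold dilution series from 10^-4 to 10^-8 M for 24 or 48 h. XTT was then added, absorbance read at 450 nm after 4 h, and viability expressed as % of untreated control (set to 100%).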
On the technique in general: Tetrazolium dyes change colour on reduction, which living cells bring about.

For assay [2], the system named is HepG2. The experiment in a line: Anticancer activity against human HepG2 cells assessed as viable cells at 10^-4 M after 48 hrs by XTT assay relative to control. Conditions: HepG2, 48 h, read-out: Activity. The essentials: as §1
Assay [3] relates to DLD-1. The experiment in a line: Anticancer activity against human DLD1 cells assessed as viable cells at 10^-5 M after 48 hrs by XTT assay relative to control. As to conditions: DLD-1, 48 h, read-out: Activity. The essentials: as §1
The subject of assay [4] is DLD-1. Description: Anticancer activity against human DLD1 cells assessed as viable cells at 10^-4 M after 48 hrs by XTT assay relative to control. Conditions: DLD-1, 48 h, read-out: Activity. Put shortly:
as §1

The subject of assay [5] is Jurkat. The experiment in a line: Anticancer activity against human Jurkat cells assessed as viable cells at 10^-5 M after 48 hrs by XTT assay relative to control. Conditions: read-out: Activity. Put shortly:
as §1

In assay [6] the test system is Jurkat. The experiment in a line: Anticancer activity against human Jurkat cells assessed as viable cells at 10^-4 M after 48 hrs by XTT assay relative to control. Conditions: read-out: Activity. Put shortly:
as §1

Assay [7] deals with HepG2. The experiment in a line: Anticancer activity against human HepG2 cells assessed as viable cells at 10^-5 M after 24 hrs by XTT assay relative to control. As to conditions: HepG2, 24 h, read-out: Activity. Put shortly:
as §1

Assay [8] relates to HepG2. The experiment in a line: Anticancer activity against human HepG2 cells assessed as viable cells at 10^-4 M after 24 hrs by XTT assay relative to control. As to conditions: HepG2, 24 h, read-out: Activity. Put shortly:
as §1

The subject of assay [9] is DLD-1. The experiment in a line: Anticancer activity against human DLD1 cells assessed as viable cells at 10^-4 M after 24 hrs by XTT assay relative to control. As to conditions: DLD-1, 24 h, read-out: Activity. Put shortly:
as §1

The subject of assay [10] is DLD-1. The experiment in a line: Anticancer activity against human DLD1 cells assessed as viable cells at 10^-5 M after 24 hrs by XTT assay relative to control. As to conditions: DLD-1, 24 h, read-out: Activity. Put shortly: as §1
Assay [11] concerns Jurkat. Description: Anticancer activity against human Jurkat cells assessed as viable cells at 10^-5 M after 24 hrs by XTT assay relative to control. As to conditions: read-out: Activity. Put shortly: as §1
The test system of assay [12] is Jurkat. Description: Anticancer activity against human Jurkat cells assessed as viable cells at 10^-4 M after 24 hrs by XTT assay relative to control. As to conditions: read-out: Activity. Put shortly: as §1

Regarding `Cc1ccc(NC(=S)NC(=O)c2nn(-c3ccccc3)c(-c3ccccc3)c2C(=O)c2ccccc2)cc1`, the viability at 10 µM was determined as 27.7% in the assay with HepG2 [1]; 48.5% with DLD-1 [3]; 14.2% in the assay with Jurkat [5]; 51.6% with HepG2 [7]; 65.1% in the assay on DLD-1 [10]; 50.3% in the assay on Jurkat [11]. Moreover, the viability at 100 µM is 25.9% with HepG2 [2]; 40.2% in the assay on DLD-1 [4]; 12.5% in the assay with Jurkat [6]; 49.2% with HepG2 [8]; 57.1% in the assay on DLD-1 [9]; 30% in the assay on Jurkat [12].
For `Cc1ccccc1NC(=S)NC(=O)c1nn(-c2ccccc2)c(-c2ccccc2)c1C(=O)c1ccccc1`, the viability at 10 µM in the assay with HepG2 [1] amounted to 22.8%; with DLD-1 [3], 45.6%; with Jurkat [5], 51.2%; in the assay on HepG2 [7], 33.3%; in the assay on DLD-1 [10], 63.2%; in the assay with Jurkat [11], 100%. Besides, the viability at 100 µM turned out to be 20.8% in the assay with HepG2 [2]; 41.3% with DLD-1 [4]; 76.6% with Jurkat [6]; 29.1% in the assay on HepG2 [8]; 55.3% in the assay with DLD-1 [9]; 100% with Jurkat [12].
For the compound `COc1ccc(NC(=S)NC(=O)c2nn(-c3ccccc3)c(-c3ccccc3)c2C(=O)c2ccccc2)cc1`, the viability at 10 µM with HepG2 [1] was determined as 27.9%; in the assay on DLD-1 [3], 68.2%; in the assay with Jurkat [5], 87.5%; with HepG2 [7], 42%; in the assay with DLD-1 [10] it was 80.5%; with Jurkat [11], 37.8%. In addition, the viability at 100 µM turned out to be 22.6% in the assay on HepG2 [2]; 62.1% with DLD-1 [4]; 8.98% with Jurkat [6]; 36.5% in the assay on HepG2 [8]; 71.2% in the assay with DLD-1 [9]; 31.1% in the assay on Jurkat [12].
On to `O=C(NC(=S)Nc1ccc(F)cc1)c1nn(-c2ccccc2)c(-c2ccccc2)c1C(=O)c1ccccc1`, for which the viability at 10 µM with HepG2 [1] turned out to be 30.1%; in the assay on DLD-1 [3] it was 60.2%; in the assay with Jurkat [5] it was 47.8%; in the assay with HepG2 [7], 54.2%; in the assay on DLD-1 [10] it was 75.1%; in the assay with Jurkat [11], 100%. Moreover, the viability at 100 µM in the assay with HepG2 [2] came out at 23.6%; with DLD-1 [4], 51.5%; in the assay on Jurkat [6] it was 67.6%; with HepG2 [8] it was 50.1%; with DLD-1 [9], 62.5%; in the assay with Jurkat [12] it was 100%.
Turning to `O=C(NC(=S)Nc1ccc(Cl)cc1)c1nn(-c2ccccc2)c(-c2ccccc2)c1C(=O)c1ccccc1`, the viability at 10 µM with HepG2 [1] was 24.9%; in the assay on DLD-1 [3], 55.2%; in the assay with Jurkat [5], 90%; in the assay on HepG2 [7] it was 53.7%; with DLD-1 [10], 73.3%; in the assay with Jurkat [11], 56.3%. Moreover, the viability at 100 µM was found to be 24.8% with HepG2 [2]; 49.2% in the assay with DLD-1 [4]; 24.2% in the assay with Jurkat [6]; 49.5% in the assay on HepG2 [8]; 60.5% with DLD-1 [9]; 57.3% in the assay with Jurkat [12].
On to `O=C(NC(=S)Nc1ccc(Br)cc1)c1nn(-c2ccccc2)c(-c2ccccc2)c1C(=O)c1ccccc1`, for which the viability at 10 µM with HepG2 [1] was 27.8%; in the assay with DLD-1 [3] it was 62.5%; in the assay on Jurkat [5] it was 87.5%; in the assay with HepG2 [7] it was 51.5%; in the assay on DLD-1 [10] it was 78.1%; in the assay with Jurkat [11], 100%. In addition, the viability at 100 µM in the assay with HepG2 [2] was 27.2%; in the assay on DLD-1 [4], 50.1%; in the assay with Jurkat [6] it was 40.1%; in the assay with HepG2 [8], 55.2%; in the assay on DLD-1 [9], 65.2%; in the assay with Jurkat [12] it was 78.1%.
Regarding `O=C(NC(=S)Nc1cccc2ccccc12)c1nn(-c2ccccc2)c(-c2ccccc2)c1C(=O)c1ccccc1`, the viability at 10 µM in the assay with HepG2 [1] was determined as 51.2%; with DLD-1 [3], 75.5%; with Jurkat [5], 14.5%; in the assay with HepG2 [7], 85.5%; with DLD-1 [10], 82.2%; in the assay on Jurkat [11], 46%. Besides, the viability at 100 µM came to 49.9% with HepG2 [2]; 70.6% in the assay with DLD-1 [4]; 8.24% in the assay on Jurkat [6]; 78.7% in the assay on HepG2 [8]; 74.2% with DLD-1 [9]; 36.4% in the assay on Jurkat [12].
In the case of `NC(=O)c1ccc(NC(=S)NC(=O)c2nn(-c3ccccc3)c(-c3ccccc3)c2C(=O)c2ccccc2)cc1`, the viability at 10 µM came to 27.3% in the assay with HepG2 [1]; 95.2% with DLD-1 [3]; 66.3% with Jurkat [5]; 44.2% with HepG2 [7]; 100% in the assay on DLD-1 [10]; 100% with Jurkat [11]. For the same compound, the viability at 100 µM with HepG2 [2] was 22.9%; in the assay with DLD-1 [4], 96.6%; in the assay with Jurkat [6], 39.2%; in the assay with HepG2 [8], 38.1%; with DLD-1 [9], 100%; in the assay on Jurkat [12] it was 100%.
Regarding `O=C(NC(=S)NCc1ccccc1)c1nn(-c2ccccc2)c(-c2ccccc2)c1C(=O)c1ccccc1`, the viability at 10 µM with HepG2 [1] amounted to 40.6%; in the assay with DLD-1 [3], 65.5%; with Jurkat [5] it was 23.1%; in the assay with HepG2 [7], 56.4%; in the assay with DLD-1 [10], 75.2%; in the assay on Jurkat [11], 34.7%. The viability at 100 µM was determined as 39.8% in the assay with HepG2 [2]; 55.9% in the assay with DLD-1 [4]; 17.9% in the assay on Jurkat [6]; 49.2% with HepG2 [8]; 64.2% in the assay with DLD-1 [9]; 36.6% in the assay on Jurkat [12].
Turning to `O=C(NC(=S)Nc1ncccn1)c1nn(-c2ccccc2)c(-c2ccccc2)c1C(=O)c1ccccc1`, the viability at 10 µM turned out to be 31.2% with HepG2 [1]; 81.4% with DLD-1 [3]; 28% in the assay on Jurkat [5]; 51.1% with HepG2 [7]; 88.5% with DLD-1 [10]; 100% in the assay with Jurkat [11]. The viability at 100 µM amounted to 28.8% in the assay on HepG2 [2]; 75.5% in the assay on DLD-1 [4]; 23.4% with Jurkat [6]; 44.3% in the assay with HepG2 [8]; 80.4% in the assay with DLD-1 [9]; 86.2% with Jurkat [12].
On to `O=C(NC(=S)Nc1ccccc1)c1nn(-c2ccccc2)c(-c2ccccc2)c1C(=O)c1ccccc1`, for which the viability at 10 µM is 23.7% in the assay with HepG2 [1]; 55.4% in the assay on DLD-1 [3]; 67.6% with Jurkat [5]; 42.1% with HepG2 [7]; 75.5% in the assay with DLD-1 [10]; 30% with Jurkat [11]. Besides, the viability at 100 µM in the assay with HepG2 [2] came out at 21.8%; in the assay with DLD-1 [4], 60.6%; in the assay with Jurkat [6], 6%; with HepG2 [8], 38.2%; in the assay on DLD-1 [9], 71.3%; with Jurkat [12], 23.3%.
